Source: ChEMBL document CHEMBL1255290, “Characterization of a novel human immunodeficiency virus type 1 protease inhibitor, A-790742” (Antimicrob Agents Chemother, 2008)

Assays:
[1] = system: Human immunodeficiency virus 1; test: (§1) Antiviral activity against HIV1 P9 infected in human MT4 cells derived from viral passages with A-790742 harboring protease V82V/L and I84V mutation assessed as reduction in viral cytopathogenicity treated 1 hr post infection measured 5 days post infection by MTT assay relative to wild type HIV1 pNL4-3; assay type: functional
In short: (§2)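 For the assay, 10⁶ MT-4 cells were infected at MOI 0.003, washed after 1 h, and plated at 10⁴ cells/well with eight serial compound dilutions in triplicate (0.5% DMSO final). MTT cytopathic read-out at day 5; EC50 from dose-response fitting.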

[2] = system: Human immunodeficiency virus 1; test: as §1, with “P15” for “P9”, “L33L/F, K45I, V82L,” for “V82V/L”; assay type: functional; in short: as §2
[3] = system: Human immunodeficiency virus 1; test: as §1, with “P21” for “P9”, “L23I, L33F, K45I, A71A/V, V77I, V82L,” for “V82V/L”; assay type: functional; in short: as §2
[4] = system: Human immunodeficiency virus 1; test: as §1, with “P13” for “P9”, “M46I, L63P, A71V,” for “V82V/L”, “V82G” for “I84V”, “RF” for “pNL4-3”; assay type: functional; in short: as §2
[5] = system: Human immunodeficiency virus 1; test: Antiviral activity against HIV1 clone1 infected in HEK293 cells harboring A-790742-selected protease I84V mutation assessed as reduction in viral replication by luciferase reporter gene assay relative to wild type HIV1 pNL4-3; assay type: functional
In short: (§3)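 Single-cycle assay: HEK-293 cells were cotransfected with luciferase-reporter HIV-1 protease clones plus a VSV-G expression vector. After 4 h, cells were replated at 2 × 10⁴/well over serial inhibitor dilutions in triplicate. Pseudovirus collected at 48 h infected fresh HEK-293 (10⁴/well). Luciferase read 48 h later gave % inhibition versus untreated and EC50. Fold change against WT pNL4-3-Luc (clones 1-4) or RF-Luc (clone 5) is the mean of three experiments.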

[6] = system: Human immunodeficiency virus 1; test: Antiviral activity against HIV1 clone2 infected in HEK293 cells harboring A-790742-selected protease V82L mutation assessed as reduction in viral replication by luciferase reporter gene assay relative to wild type HIV1 pNL4-3; assay type: functional; in short: as §3
[7] = system: Human immunodeficiency virus 1; test: Antiviral activity against HIV1 clone3 infected in HEK293 cells harboring A-790742-selected protease L33F, K45I, V82L, and I84V mutation assessed as reduction in viral replication by luciferase reporter gene assay relative to wild type HIV1 pNL4-3; assay type: functional; in short: as §3
[8] = system: Human immunodeficiency virus 1; test: Antiviral activity against HIV1 clone4 infected in HEK293 cells harboring A-790742-selected protease L33F, A71V, G73S, V77I, V82L, and I84V mutation assessed as reduction in viral replication by luciferase reporter gene assay relative to wild type HIV1 pNL4-3; assay type: functional; in short: as §3
[9] = system: Human immunodeficiency virus 1; test: Antiviral activity against HIV1 clone5 infected in HEK293 cells harboring A-790742-selected protease L63P, A71V, and V82G mutation assessed as reduction in viral replication by luciferase reporter gene assay relative to wild type HIV1 RF; assay type: functional; in short: as §3
[10] = system: Human immunodeficiency virus 1; test: Antiviral activity against wild-type HIV1 pNL4-3 infected in human MT4 cells assessed as reduction in viral cytopathogenicity treated 1 hr post infection measured 5 days post infection in presence of 50% human serum by MTT assay; assay type: functional, organism-based; conditions: Human immunodeficiency virus 1, pNL4-3, MT4
[11] = system: Human immunodeficiency virus 1; test: Antiviral activity against HIV1 P25 infected in human MT4 cells harboring protease L10F, G16E, V32I, M46I, I47A, H69Y, I84V, and T91S mutation derived from viral passages with Lopinavir assessed as reduction in viral cytopathogenicity treated 1 hr post infection measured 5 days post infection by MTT assay; assay type: functional, organism-based; conditions: Human immunodeficiency virus 1, P25, MT4; in short: as §2
[12] = system: Human immunodeficiency virus 1; test: Antiviral activity against wild-type HIV1 pNL4-3 infected in human MT4 cells assessed as reduction in viral cytopathogenicity treated 1 hr post infection measured 5 days post infection in absence of human serum by MTT assay; assay type: functional, organism-based; conditions: Human immunodeficiency virus 1, pNL4-3, MT4; in short: as §2
[13] = system: Human immunodeficiency virus 1; test: Antiviral activity against wild-type HIV1 RF infected in human MT4 cells assessed as reduction in viral cytopathogenicity treated 1 hr post infection measured 5 days post infection in absence of human serum by MTT assay; assay type: functional, organism-based; conditions: Human immunodeficiency virus 1, RF; in short: as §2
[14] = system: Human immunodeficiency virus 1; test: Antiviral activity against HIV1 A17 infected in human MT4 cells harboring protease L10F, V32I, M46I, I47V, Q58E, and I84V mutation derived from viral passages with Lopinavir assessed as reduction in viral cytopathogenicity treated 1 hr post infection measured 5 days post infection by MTT assay; assay type: functional, organism-based; conditions: Human immunodeficiency virus 1, A17, MT4; in short: as §2
[15] = system: Human immunodeficiency virus 1; test: Antiviral activity against HIV1 isolate 7 infected in human MT4 cells obtained from protease inhibitor-resistant patient harboring protease L10I, M46M/L, G48V, I54V, L63P, A71V, I72M, V77I, V82A, L90M, I93L mutation derived from viral passages with Lopinavir assessed as reduction in viral cytopathogenicity treated 1 hr post infection measured 5 days post infection by MTT assay relative to wild …; assay type: functional
[16] = system: Human immunodeficiency virus 1; test: Antiviral activity against HIV1 isolate 8 infected in human MT4 cells obtained from protease inhibitor-resistant patient harboring protease L10I, I13V, L33F, E34Q, R41K, M46I, I54V, K55R, R57K, Q58E, I62V, L63P, A71V, I72I/T, G73S, V82A, I84V, L90M mutation derived from viral passages with Lopinavir assessed as reduction in viral cytopathogenicity treated 1 hr post infection measured 5 days post …; assay type: functional
[17] = system: Human immunodeficiency virus 1; test: Antiviral activity against HIV1 isolate 9 infected in human MT4 cells obtained from protease inhibitor-resistant patient harboring protease L10I, I15I/V, K20R, L33F, E35D, M36I, N37D, R41K, K43I, M46I, I54V, I62V, L63P, A71T, I72T, V82A, I84V, L90M, I93L mutation derived from viral passages with Lopinavir assessed as reduction in viral cytopathogenicity treated 1 hr post infection measured 5 days …; assay type: functional
[18] = system: Human immunodeficiency virus 1; test: Antiviral activity against HIV1 isolate 10 infected in human MT4 cells obtained from protease inhibitor-resistant patient harboring protease L10I, I13V, K20R, L33F, E35D, M36I, N37D, I54L, Q58E, I62V, L63P, A71V, V82A, I84V, L90M mutation derived from viral passages with Lopinavir assessed as reduction in viral cytopathogenicity treated 1 hr post infection measured 5 days post infection by MTT …; assay type: functional
[19] = system: Human immunodeficiency virus 1; test: Antiviral activity against HIV1 isolate 11 infected in human MT4 cells obtained from protease inhibitor-resistant patient harboring protease L10I, I15V, K20R, E21Q, E35D, M36I, N37D, R41K, M46L, I54V, I62V, L63P, A71V, T74D, P79A, V82T, I84V, I85V, L90M, I93L mutation derived from viral passages with Lopinavir assessed as reduction in viral cytopathogenicity treated 1 hr post infection measured …; assay type: functional
[20] = system: Human immunodeficiency virus 1; test: Antiviral activity against HIV1 isolate 12 infected in human MT4 cells obtained from protease inhibitor-resistant patient harboring protease L10I, I13V, K20I, E35D, M36I, M46I, I50V, I54V, R57K, I62V, L63P, A71V, V82A, L89V, L90M, Q92K mutation derived from viral passages with Lopinavir assessed as reduction in viral cytopathogenicity treated 1 hr post infection measured 5 days post infection by …; assay type: functional
[21] = system: Human immunodeficiency virus 1; test: Antiviral activity against HIV1 isolate 13 infected in human MT4 cells obtained from protease inhibitor-resistant patient harboring protease L10I, K14R, L33F, E34Q, R41K, K45R, M46I, I50V, K55R, L63P, A71V, G73T, V77I, V82A, L90M, I93L mutation derived from viral passages with Lopinavir assessed as reduction in viral cytopathogenicity treated 1 hr post infection measured 5 days post infection by …; assay type: functional
[22] = system: Human immunodeficiency virus 1; test: Antiviral activity against HIV1 isolate 6 infected in human MT4 cells obtained from protease inhibitor-resistant patient harboring protease L10I, L24I, M46I, I54V, K55R, Q58E, L63P, I64V, A71V, V82A, T91A mutation derived from viral passages with Lopinavir assessed as reduction in viral cytopathogenicity treated 1 hr post infection measured 5 days post infection by MTT assay relative to wild type …; assay type: functional
[23] = system: Human immunodeficiency virus 1; test: Antiviral activity against HIV1 B26 infected in human MT4 cells harboring protease L33F, K45I, M46I, I50V, I54V, A71V, and V82F mutation derived from viral passages with Lopinavir assessed as reduction in viral cytopathogenicity treated 1 hr post infection measured 5 days post infection by MTT assay; assay type: functional, organism-based; conditions: Human immunodeficiency virus 1, B26, MT4; in short: as §2
[24] = system: Human immunodeficiency virus 1; test: Antiviral activity against HIV1 isolate 2 infected in human MT4 cells obtained from protease inhibitor-resistant patient harboring protease L10I, I15V, G16E, K20R, E35D, M36I, R41K, I54A, R57K, Q61D, A71V, I72R, V82A, L89I, L90M, Q92K mutation derived from viral passages with Lopinavir assessed as reduction in viral cytopathogenicity treated 1 hr post infection measured 5 days post infection by …; assay type: functional
[25] = system: Human immunodeficiency virus 1; test: Antiviral activity against HIV1 isolate 3 infected in human MT4 cells obtained from protease inhibitor-resistant patient harboring protease L10I, E35D, N37D, […], I54V, L63P, A71V, T74P, I84V, L90M, I93L mutation derived from viral passages with Lopinavir assessed as reduction in viral cytopathogenicity treated 1 hr post infection measured 5 days post infection by MTT assay relative to wild type …; assay type: functional
[26] = system: Human immunodeficiency virus 1; test: Antiviral activity against HIV1 isolate 4 infected in human MT4 cells obtained from protease inhibitor-resistant patient harboring protease N37T, M46I, Q58E, I64V, T74K, V77I, V82F, L90M mutation derived from viral passages with Lopinavir assessed as reduction in viral cytopathogenicity treated 1 hr post infection measured 5 days post infection by MTT assay relative to wild type HIV1 pNL4-3; assay type: functional
[27] = system: Human immunodeficiency virus 1; test: Antiviral activity against HIV1 isolate 5 infected in human MT4 cells obtained from protease inhibitor-resistant patient harboring protease L10F, I15V, M46I, L63P, A71V, I72L, V82T, I84V, I85V, L90M mutation derived from viral passages with Lopinavir assessed as reduction in viral cytopathogenicity treated 1 hr post infection measured 5 days post infection by MTT assay relative to wild type HIV1 …; assay type: functional

Row | Compound | Ratio EC50 [1] | Ratio EC50 [2] | Ratio EC50 [3] | Ratio EC50 [4] | Ratio EC50 [5] | Ratio EC50 [6] | Ratio EC50 [7] | Ratio EC50 [8] | Ratio EC50 [9] | EC50 [10] [nM] | EC50 [11] [nM] | further results
1 | CC(C)(C)NC(=O)[C@@H]1C[C@@H]2CCCC[C@@H]2CN1C[C@@H](O)[C@H](Cc1ccccc1)NC(=O)[C@H](CC(N)=O)NC(=O)c1ccc2ccccc2n1 | 3 | 4 | 5 | 21 | 1 | 1 | 0.4 | 1 | 28 | – | – | –
2 | CC(C)CN(C[C@@H](O)[C@H](Cc1ccccc1)NC(=O)O[C@H]1CCOC1)S(=O)(=O)c1ccc(N)cc1 | 9 | 11 | 34 | 41 | 1 | 1 | 12 | 2 | 41 | – | – | –
3 | CC(C)CN(C[C@@H](O)[C@H](Cc1ccccc1)NC(=O)O[C@H]1CO[C@H]2OCC[C@H]21)S(=O)(=O)c1ccc(N)cc1 | – | – | – | – | 1 | 1 | 12 | 7 | 59 | 40 | 857 | –
4 | CCC[C@@]1(CCc2ccccc2)CC(O)=C([C@H](CC)c2cccc(NS(=O)(=O)c3ccc(C(F)(F)F)cn3)c2)C(=O)O1 | – | – | – | – | – | – | – | 6 | – | 7840 | – | EC50 [12]: 184 nM; EC50 [13]: 204 nM; EC50 [14]: 360 nM
5 | CC(C)(C)NC(=O)[C@@H]1CN(Cc2cccnc2)CCN1C[C@@H](O)C[C@@H](Cc1ccccc1)C(=O)N[C@H]1c2ccccc2C[C@H]1O.O | 3 | 5 | 14 | 31 | 1 | 1 | 5 | 2 | 76 | – | – | –
6 | Cc1c(O)cccc1C(=O)N[C@@H](CSc1ccccc1)[C@H](O)CN1C[C@H]2CCCC[C@H]2C[C@H]1C(=O)NC(C)(C)C | 5 | 6 | >93 | 67 | 1 | 1 | 3 | 2 | 203 | – | – | –
7 | COC(=O)N[C@H](C(=O)N[C@@H](Cc1ccccc1)[C@@H](O)CN(Cc1ccc(-c2ccccn2)cc1)NC(=O)[C@@H](NC(=O)OC)C(C)(C)C)C(C)(C)C [ATAZANAVIR] | 6 | 14 | 145 | 31 | 1 | 1 | 34 | 16 | 39 | 11 | 355 | Ratio EC50 [15]: 25; Ratio EC50 [16]: 32; Ratio EC50 [17]: 22; Ratio EC50 [18]: 56; Ratio EC50 [19]: 43; Ratio EC50 [20]: 3; Ratio EC50 [21]: 5; Ratio EC50 [22]: 15; EC50 [12]: 4 nM; EC50 [13]: 7 nM; EC50 [14]: 296 nM; EC50 [23]: 51 nM; Ratio EC50 [24]: 172; Ratio EC50 [25]: 89; Ratio EC50 [26]: 5; Ratio EC50 [27]: 18
8 | Cc1cccc(C)c1OCC(=O)N[C@@H](Cc1ccccc1)[C@@H](O)C[C@H](Cc1ccccc1)NC(=O)[C@H](C(C)C)N1CCCNC1=O [LOPINAVIR] | – | – | – | – | – | – | – | – | – | – | > 10000 | –
9 | CC(C)c1nc(CN(C)C(=O)N[C@H](C(=O)N[C@@H](Cc2ccccc2)C[C@H](O)[C@H](Cc2ccccc2)NC(=O)OCc2cncs2)C(C)C)cs1 [RITONAVIR] | 26.7 | 29 | >141 | 79 | 3 | 7 | 79 | 14 | 1386 | – | – | –
